According to ChEMBL document CHEMBL4732041, “Sulfonium-based liposome-encapsulated antibiotics deliver a synergistic antibacterial activity” (RSC Med Chem, 2021):
pIC50: −log10 of the molar value. Converted amounts (≈) assume the structure as drawn. “And” between values parts separate entries of the source, which are not always exact repeats. Equal values may be shown once. The source made the active and inactive calls. No cut-off for these calls is given here.

Experiments:
[1] = Therapeutic index, ratio of IC50 for human HaCaT to MIC for Staphylococcus aureus; type: toxicity; conditions: HaCaT cells
[2] = tested on: Staphylococcus aureus; assay: Antibacterial activity against Staphylococcus aureus MTCC 96 incubated for 14 to 16 hrs by micro broth dilution method; type: functional; conditions: time 14-16 hrs
Outline: (§1)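 Broth microdilution. E. coli and P. aeruginosa grown in LB, S. aureus in BHI, to mid-log phase at 37 °C with shaking. Cells washed and resuspended in PBS, then exposed to graded compound concentrations at 10^6 CFU/mL at 37 °C for 14–16 h. OD600 read. MIC is the lowest concentration with no visible growth or OD close to the bacteria-free control. Repeated thrice at the MIC.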

[3] = tested on: Pseudomonas aeruginosa; assay: Antibacterial activity against Pseudomonas aeruginosa MTCC 2488 incubated for 14 to 16 hrs by micro broth dilution method; type: functional; conditions: time 14-16 hrs; outline: as §1
[4] = tested on: Staphylococcus aureus; assay: Bactericidal activity against Staphylococcus aureus MTCC 96 […] by micro broth dilution method; type: functional
[5] = tested on: Escherichia coli; assay: Bactericidal activity against Escherichia coli MTCC 1687 assessed as fragmented cell morphology incubated for 5 hrs by FESEM analysis; type: functional, organism-based
Outline: (§2)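 S. aureus MTCC 96 and E. coli MTCC 1687 harvested by centrifugation (5000 rpm, 5 min) and washed. Exposed to compound for 5 h alongside untreated control. Cells washed with water, drop-cast on foil, air-dried, mounted on carbon tape, gold double-coated, and imaged by FESEM.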

[6] = tested on: Staphylococcus aureus; assay: Antibiofilm activity against Staphylococcus aureus MTCC 96 assessed as inhibition of biofilm formation incubated for overnight by crystal violet staining assay; type: functional, organism-based; conditions: dose 6.25-100 µM
Outline: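 S. aureus MTCC 96 grown and exposed to compound as in the MIC assay, then incubated overnight. Planktonic cells removed, wells rinsed with PBS and air-dried. Stained with 1% (v/v) crystal violet for 20 min, dried, dye taken up in 95% ethanol, and absorbance read at 590 nm.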

[7] = tested on: Staphylococcus aureus; assay: Bactericidal activity against Staphylococcus aureus MTCC 96 assessed as fragmented cell morphology incubated for 5 hrs by FESEM analysis; type: functional, organism-based; outline: as §2
[8] = Aggregation property of the compound in aqueous medium assessed as formation of spherical aggregates by FE-TEM analysis; type: physicochemical; conditions: buffer
Outline: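 Lipid aggregates prepared in PBS pH 7.4 by film hydration, not extruded, then diluted to half concentration. Applied to carbon-coated copper grid for 1 min, uranyl acetate stain, excess wicked off. Grid dried overnight at 30 °C and imaged by TEM at 200 kV.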

[9] = tested on: Staphylococcus aureus; assay: Bactericidal activity against methicillin resistant Staphylococcus aureus […] by micro broth dilution method; type: functional
[10] = Aggregation property of compound assessed as spherical aggregates size by dynamic light scattering analysis; type: physicochemical
Outline: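 Chloroform stock dried to a film by rotary evaporation, hydrated overnight at 50 °C in PBS (137 mM NaCl, 2.7 mM KCl, 8 mM Na2HPO4, 2 mM KH2PO4, pH 7.4), then vortexed and intermittently sonicated to unilamellar vesicles. Hydrodynamic diameter and zeta potential measured by DLS at 25 °C in buffers of different pH.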

[11] = tested on: Escherichia coli; assay: Antibacterial activity against Escherichia coli MTCC 1687 incubated for 14 to 16 hrs by micro broth dilution method; type: functional; conditions: time 14-16 hrs; outline: as §1
[12] = Therapeutic index, ratio of IC50 for human HaCaT to MIC for Escherichia coli; type: toxicity; conditions: HaCaT cells, read-out: TI
[13] = tested on: Pseudomonas aeruginosa; assay: Bactericidal activity against Pseudomonas aeruginosa MTCC 2488 incubated for 24 hrs by micro broth dilution method; type: functional
[14] = Hemolytic activity against human erythrocytes incubated for 1 hr by UV-vis spectroscopic method; type: ADME, cell-based, Erythrocyte
Outline: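 Erythrocytes from fresh human blood spun at 1500 rpm for 10 min, PBS-washed, made to 5% haematocrit. Serial compound dilutions incubated with the cells for 1 h at 37 °C. Buffer served as negative control and 0.5% Triton X-100 as positive control. After centrifugation, supernatant absorbance read at 410 nm and % haemolysis computed against both controls.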

[15] = tested on: Cell membrane; assay: Induction of membrane depolarization in Staphylococcus aureus MTCC 96 assessed as increase in fluorescence intensity at 0 to 4 uM by DiSC3-5 dye based fluorescence assay; type: subcellular; conditions: dose 0-4 µM
Outline: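 Mid-log S. aureus MTCC 96 resuspended in 10 mM HEPES with 50 mM glucose and loaded with 0.4 μM (final) DiSC3(5) for 1 h. KCl added to 100 mM, 10 min wait, then compound at 0, 2 or 4 μM or 30 μM valinomycin as positive control. Fluorescence recorded at excitation 620 nm, emission 650 nm.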

[16] = tested on: Staphylococcus aureus; assay: Antibacterial activity against methicillin resistant Staphylococcus aureus incubated for 14 to 16 hrs by micro broth dilution method; type: functional; conditions: time 14-16 hrs
Outline: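 MRSA grown in BHI broth at 37 °C with shaking to mid-log phase, harvested, PBS-washed and resuspended in PBS; 10^6 CFU mL−1 incubated with serially varied compound concentrations at 37 °C for 14–16 h; OD600 read. MIC is the lowest concentration with no visible growth or OD near the bacteria-free control; repeated thrice.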

[17] = tested on: Staphylococcus aureus; assay: Bactericidal activity against Staphylococcus aureus assessed as membrane damage incubated for 5 hrs by cFDA-SE dye based fluorescence microscopic analysis; type: functional, organism-based
Outline: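 S. aureus cultured and harvested, then exposed to compound (buffer-only control) for 5 h. Cells washed and diluted to 10^6 CFU/mL, stained separately with 30 μM PI or 10 μM cFDA-SE for 30 min, and viewed by fluorescence microscopy.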

[18] = tested on: Escherichia coli; assay: Bactericidal activity against Escherichia coli MTCC 1687 incubated for 24 hrs by micro broth dilution method; type: functional
[19] = Drug release in PBS at pH 7.4 assessed as amoxicillin release incubated for 60 hours by fluorometric method; conditions: buffer, pH 7.4, 60 h
[20] = tested on: HaCaT; assay: Cytotoxicity against human HaCaT cells after 24 hrs by MTT assay; type: cell-based
[21] = Drug release in PBS at pH 7.4 assessed as tetracyclin release incubated for 60 hours by fluorometric method; conditions: buffer, pH 7.4, 60 h
[22] = tested on: Cell membrane; assay: Disruption of bacterial cell membrane in Staphylococcus aureus MTCC 96 assessed as increase in PI uptake by measuring increase in fluorescence intensity by PI dye based spectrofluorometric analysis; type: subcellular; conditions: time 1-3 hrs, TDE = time-dependent effect
Outline: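 S. aureus MTCC 96 grown overnight and diluted in medium to 10^6 CFU/mL. Compound added, then incubated at 37 °C, 180 rpm. Samples taken at 1, 2 and 3 h, washed in PBS, stained with 30 μM PI for 30 min, washed again. Fluorescence read at excitation 535 nm, emission 617 nm.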

[23] = tested on: Staphylococcus aureus; assay: Synergistic antibacterial activity against Staphylococcus aureus assessed as amoxicillin MIC encapsulated by compound; type: functional
Outline: (§3)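 Antibiotic-loaded liposomes (film hydrated with tetracycline or amoxicillin in PBS, freeze–thaw, vortexing, unloaded drug removed by centrifugation) tested by the same broth microdilution protocol: mid-log cells in PBS at 10^6 CFU/mL, 37 °C, 14–16 h, OD600.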

[24] = tested on: Escherichia coli; assay: Synergistic antibacterial activity against Escherichia coli assessed as amoxicillin MIC encapsulated by compound; type: functional; outline: as §3
[25] = tested on: Pseudomonas aeruginosa; assay: Antibacterial activity against Pseudomonas aeruginosa after 24 hrs by microdilution method; type: functional
[26] = tested on: Escherichia coli; assay: Synergistic antibacterial activity against Escherichia coli assessed as tetracyclin MIC encapsulated by compound; type: functional; outline: as §3
[27] = tested on: Staphylococcus aureus; assay: Synergistic antibacterial activity against Staphylococcus aureus assessed as tetracyclin MIC encapsulated by compound; type: functional; outline: as §3
[28] = Solubility of compound in PBS at pH 7.4; type: physicochemical; conditions: buffer
[29] = tested on: HaCaT; assay: Cytotoxicity against human HaCaT cells up to 100 uM after 24 hrs by MTT assay; type: cell-based

MIC [25] | Structure (SMILES) | MIC [2] | MIC [3] | MIC [11] | MIC [16] | other results
 | CCCCCCCCCCCC[S+](C)Cc1cc(C[n+]2ccccc2)cc(C[S+](C)CCCCCCCCCCCC)c1.F[B-](F)(F)F.F[B-](F)(F)F.F[B-](F)(F)F (stereo unspecified) | 6.3 µM | 12 µM | 7.5 µM | 6.3 µM | selectivity ratio [1]: 4.3; MBC [4]: 12.5 µM; Activity [5]: Active; Activity [6]: Dose-dependent effect; Activity [7]: Active; Activity [8]: Active; MBC [9]: 12.5 µM; Activity [10]: 270 nm; selectivity ratio [12]: 3.6; MBC [13]: 24 µM; HC50 at 1 h [14]: 29 µM; Activity [15]: Active; Activity [17]: Active; MBC [18]: 10 µM; Activity [19]: 60%; pIC50 [20]: 4.57; Activity [21]: 40%; Activity [22]: Tde
 | CCCCCCCCCCCCSCc1cc(CN=[N+]=[N-])cc(CSCCCCCCCCCCCC)c1 | > 100 µM | > 100 µM | > 100 µM | > 100 µM | 
 | CCCCCCCCCCCCSCc1cc(CSCCCCCCCCCCCC)cc(C[n+]2ccccc2)c1 | > 100 µM | > 100 µM | > 100 µM | > 100 µM | 
 | CC1(C)S[C@@H]2[C@H](NC(=O)[C@H](N)c3ccc(O)cc3)C(=O)N2[C@H]1C(=O)O [AMOXICILLIN] | 6.8 µM (≈ 2.48 µg/mL) | 4.3 µM (≈ 1.57 µg/mL) | 11 µM (≈ 4.02 µg/mL) | > 50 µM | MIC [23]: 1.2 µM; pIC50 [20]: 4.53; MIC [24]: 1.7 µM
15.6 µg/mL and 30.9 µM | N=C(NCCCCCCNC(=N)NC(=N)Nc1ccc(Cl)cc1)NC(=N)Nc1ccc(Cl)cc1.O=C(O)[C@H](O)[C@@H](O)[C@H](O)[C@H](O)CO |  |  |  |  | 
 | CN(C)[C@@H]1C(O)=C(C(N)=O)C(=O)[C@@]2(O)C(O)=C3C(=O)c4c(O)cccc4[C@@](C)(O)[C@H]3C[C@@H]12 [TETRACYCLINE] | 4.2 µM (≈ 1.87 µg/mL) | 14 µM (≈ 6.22 µg/mL) | 8.5 µM (≈ 3.78 µg/mL) | > 100 µM | MIC [26]: 2 µM; pIC50 [20]: 5.10; MIC [27]: 0.7 µM
 | CCSCc1cc(CSCC)cc(C[n+]2ccccc2)c1 | > 100 µM | > 100 µM | > 100 µM | > 100 µM | 
6.25 µM and 3.9 µg/mL | CCCCCCCCN=c1ccn(CCCCCCCCCCn2ccc(=NCCCCCCCC)cc2)cc1.Cl.Cl [OCTENIDINE HYDROCHLORIDE] |  |  |  |  | 
 | CC[S+](C)Cc1cc(C[n+]2ccccc2)cc(C[S+](C)CC)c1.F[B-](F)(F)F.F[B-](F)(F)F.F[B-](F)(F)F (stereo unspecified) | > 100 µM | > 100 µM | > 100 µM | > 100 µM | solubility [28]: Soluble
32 µg/mL | CCCCCCCCCCCCC[N+](C)(C)Cc1ccccc1.[Cl-] [BENZALKONIUM CHLORIDE] |  |  |  |  | 
 | CCCCCCCCCCCCSCc1cc(CSCCCCCCCCCCCC)cc(Cn2cc(CS(=O)(=O)O)nn2)c1 | > 100 µM | > 100 µM | > 100 µM | > 100 µM | 
 | CCCCCCCCCCCC[S+](C)Cc1cc(Cn2cc(CS(=O)(=O)O)nn2)cc(C[S+](C)CCCCCCCCCCCC)c1.F[B-](F)(F)F.F[B-](F)(F)F (stereo unspecified) | 10 µM | 25 µM | 12 µM | 25 µM | MBC [4]: 12.5 µM; Activity [29]: Non-Toxic; MBC [9]: > 100 µM; MBC [13]: 50 µM; HC50 at 1 h [14]: 35 µM; MBC [18]: 20 µM

Structure (SMILES) | MIC [25] | MIC [2] | MIC [3] | MIC [11] | MIC [16] | other results
Oc1cc(Cl)ccc1Oc1ccc(Cl)cc1Cl [TRICLOSAN] | > 512 µg/mL |  |  |  |  | 
